ChEMBL document CHEMBL1121825, “A potent, new, sedative--hypnotic agent: 5,7-dihydro-5,5,7,7-tetramethyl-3-(3-nitrophenyl)furo[3,4-e]-as-triazine 4-oxide” (J Med Chem, 1981)

What was measured:
[1] = system: Mus musculus; experiment: Tested for ability to reinduce anesthesia in mice when administered intraperitoneally as a measure of in vivo sedative-hypnotic activity; D represents Toxic; type: functional, organism-based
Method in brief: (§1)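 Male Royal Hart mice (20–25 g) were anesthetized with hexobarbital 70.0 mg/kg iv. While they were regaining the righting reflex, compound was given ip. Reinduction was scored as loss of righting reflex for 10 min. ED50 (mg/kg) is the dose reinducing anesthesia in 50% of mice, estimated by probit analysis (Miller–Tainter).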

[2] = system: Mus musculus; experiment: Ability to reinduce anesthesia in mice as a measure of in vivo sedative-hypnotic activity; type: functional; method in brief: as §1

Row | SMILES | ED50 [1] | ED50 [2] [mg/kg]
1 | CCCc1nc(-c2ccccn2)nnc1C | Toxic | –
2 | CC1(C)OC(C)(C)c2c1nnc(-c1cc([N+](=O)[O-])cc([N+](=O)[O-])c1)[n+]2[O-] | – | 500
3 | CC1(C)OC(C)(C)c2c1nnc(-c1cccc(F)c1)[n+]2[O-] | – | 74.9
4 | CC1(C)C/C(=N\Nc2ccccc2)C(C)(C)O1 | – | 162
5 | CCOC(=O)c1nnc(-c2ccccn2)nc1O | Toxic | –
6 | CC1(C)OC(C)(C)c2nc(-c3cccc(C(F)(F)F)c3)nnc21 | – | 500
7 | CC1(C)CSCC(C)(C)c2nc(-c3ccccn3)nnc21 | Toxic | –
8 | CC1(C)OC(C)(C)c2nc(Cc3ccccc3)nnc21 | – | 25
9 | CC1(C)OC(C)(C)c2nc(-c3ccncc3)nnc21 | – | 56.2
